Reference: ChEMBL document CHEMBL1126910, “18F-labeled benzamides for studying the dopamine D2 receptor with positron emission tomography” (J Med Chem, 1993)

Columns and labels:
[1] = target: T1, Adrenergic receptor alpha-2 (Rattus norvegicus, UniProt P22086+P19328+P22909); assay: In vitro binding affinity on alpha-2 receptor is inhibition of binding of [3H]- rauwolscine to rat cortex
T1 sequence (P22086 whole entry): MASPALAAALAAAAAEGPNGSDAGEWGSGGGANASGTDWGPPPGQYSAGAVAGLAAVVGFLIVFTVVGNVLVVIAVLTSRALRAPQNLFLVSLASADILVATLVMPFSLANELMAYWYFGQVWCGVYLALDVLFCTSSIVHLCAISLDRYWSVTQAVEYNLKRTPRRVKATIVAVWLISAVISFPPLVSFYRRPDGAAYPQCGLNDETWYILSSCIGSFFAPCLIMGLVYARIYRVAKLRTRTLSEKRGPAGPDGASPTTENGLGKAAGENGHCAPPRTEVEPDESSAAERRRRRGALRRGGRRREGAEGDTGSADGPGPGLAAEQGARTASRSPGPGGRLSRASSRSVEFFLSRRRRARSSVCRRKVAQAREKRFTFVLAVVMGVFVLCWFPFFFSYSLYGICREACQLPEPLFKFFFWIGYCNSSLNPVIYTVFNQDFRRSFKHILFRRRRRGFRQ
T1 sequence (P19328 whole entry): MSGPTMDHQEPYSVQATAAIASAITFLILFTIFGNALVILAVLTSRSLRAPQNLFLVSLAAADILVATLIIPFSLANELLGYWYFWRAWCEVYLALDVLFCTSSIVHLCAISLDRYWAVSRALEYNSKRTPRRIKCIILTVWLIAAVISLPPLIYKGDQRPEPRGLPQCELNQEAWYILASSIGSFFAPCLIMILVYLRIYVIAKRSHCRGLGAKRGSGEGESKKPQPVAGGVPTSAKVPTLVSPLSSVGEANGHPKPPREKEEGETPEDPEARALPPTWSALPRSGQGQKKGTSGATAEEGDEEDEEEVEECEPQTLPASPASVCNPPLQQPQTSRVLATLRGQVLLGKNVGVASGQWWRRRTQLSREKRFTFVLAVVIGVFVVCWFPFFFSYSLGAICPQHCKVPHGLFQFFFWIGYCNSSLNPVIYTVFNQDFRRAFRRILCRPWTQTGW
T1 sequence (P22909 whole entry): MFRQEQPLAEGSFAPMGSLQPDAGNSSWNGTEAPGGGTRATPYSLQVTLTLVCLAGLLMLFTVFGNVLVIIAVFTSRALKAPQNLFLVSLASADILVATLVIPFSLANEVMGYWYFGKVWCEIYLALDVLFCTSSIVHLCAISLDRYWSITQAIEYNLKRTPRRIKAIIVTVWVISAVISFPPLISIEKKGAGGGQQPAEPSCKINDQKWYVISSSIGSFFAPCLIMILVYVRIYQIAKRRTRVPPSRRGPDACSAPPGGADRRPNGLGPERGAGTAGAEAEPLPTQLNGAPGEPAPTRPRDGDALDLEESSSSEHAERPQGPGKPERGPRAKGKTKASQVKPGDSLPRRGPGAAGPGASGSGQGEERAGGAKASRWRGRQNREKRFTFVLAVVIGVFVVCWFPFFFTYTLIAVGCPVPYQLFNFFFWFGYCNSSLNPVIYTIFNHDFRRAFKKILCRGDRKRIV
Procedure, shortened: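 Rat cerebral cortex membranes, 2 nM [3H]rauwolscine in 20 mM HEPES pH 7.4, run in triplicate; nonspecific with 10 μM phentolamine; 20 °C, 30 min; glass fiber filtration, liquid scintillation counting. IC50 by curve fitting, converted to Ki via Cheng–Prusoff.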

[2] = target: Serotonin 2 (5-HT2) receptor (Rattus norvegicus, UniProt P30994+P08909+P14842); assay: In vitro binding affinity on 5-hydroxytryptamine 2 receptor is inhibition of binding of [125I]- I-LSD to P11 cells
Procedure, shortened: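 Competition binding on membranes from P11 cells (pituitary tumor 7315A line, 5-HT2 without D2 or other serotonin subtypes); 0.4–0.5 nM [125I]I-LSD in 50 mM Tris-HCl pH 7.4; 1 μM ketanserin defines nonspecific; 37 °C, 60 min; filtration, gamma counting. IC50 from curve fitting, Ki by Cheng–Prusoff.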

[3] = target: D(2) dopamine receptor (Rattus norvegicus, UniProt P61169); assay: Inhibition of [125I]- NCQ 298 binding to D2 receptor of rat striatal tissue; format: tissue-based, Striatum
[4] = system: Rattus norvegicus; assay: In vivo brain uptake of [18F]-labeled compound by rat brain at 30 min; format: functional, organism-based
Procedure, shortened: (§1)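 Sprague–Dawley rats (200–300 g), anesthetized with ketamine/xylazine, received 18F-labeled ligand (20–150 μCi) in 0.5–1.0 mL 0.9% saline i.v. (femoral vein). Decapitated at set intervals from 5 min to 5 h. Whole brain removed, weighed and gamma-counted, expressed as % ID/brain and % ID/g brain. Mean ± SEM, n = 4-8.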

[5] = system: Rattus norvegicus; assay: In vivo brain uptake of [18F]-labeled compound by rat brain at 2 hr; format: functional, organism-based; procedure, shortened: as §1
[6] = system: Rattus norvegicus; assay: In vivo brain uptake of [18F]-labeled compound by rat brain at 5 hr; format: functional, organism-based; procedure, shortened: as §1
[7] = system: Rattus norvegicus; assay: In vivo blood concentration of [18F]-labeled compound by rat brain at 5 min; format: functional, organism-based
Procedure, shortened: (§2)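 Sprague–Dawley rats (200–300 g) under ketamine/xylazine anesthesia given 0.5–1.0 mL of 0.9% saline containing 18F-labeled ligand (20–150 μCi) i.v. via femoral vein. Killed by decapitation at set times (5 min to 5 h). A blood sample was taken and gamma-counted, expressed as % ID/g of blood. Mean ± SEM, n = 4-8.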

[8] = Partition coefficient (logP); format: physicochemical; settings: C-18 reversed-phase HPLC
Procedure, shortened: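 Lipophilicity measured as log P by the C-18 reversed-phase HPLC method of Kraak et al.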

[9] = system: Rattus norvegicus; assay: In vivo blood concentration of [18F]-labeled compound by rat brain at 1 hr; format: functional, organism-based; procedure, shortened: as §2
[10] = system: Rattus norvegicus; assay: In vivo blood concentration of [18F]-labeled compound by rat brain at 3h; format: functional, organism-based; procedure, shortened: as §2
[11] = system: Rattus norvegicus; assay: In vivo brain uptake of [18F]-labeled compound by rat brain at 4 hr; format: functional, organism-based; procedure, shortened: as §1
[12] = system: Rattus norvegicus; assay: In vivo brain uptake of [18F]-labeled compound by rat brain at 5 min; format: functional, organism-based; procedure, shortened: as §1
[13] = system: Rattus norvegicus; assay: In vivo brain uptake of [18F]-labeled compound by rat brain at 1 hr; format: functional, organism-based; procedure, shortened: as §1
[14] = target: D(3) dopamine receptor (Rattus norvegicus); assay: In vitro binding affinity on D3 receptor is inhibition of binding of [125I]- NCQ 298 to Sf9 cells infected with recombinant baculovirus
[15] = system: Rattus norvegicus; assay: In vivo brain uptake of [18F]-labeled compound by rat brain at 3h; format: functional, organism-based; procedure, shortened: as §1
[16] = system: Rattus norvegicus; assay: In vivo blood concentration of [18F]-labeled compound by rat brain at 30 min; format: functional, organism-based; procedure, shortened: as §2
[17] = system: Rattus norvegicus; assay: In vivo blood concentration of [18F]-labeled compound by rat brain at 5 hr; format: functional, organism-based; procedure, shortened: as §2
[18] = system: Rattus norvegicus; assay: In vivo blood concentration of [18F]-labeled compound by rat brain at 4 hr; format: functional, organism-based; procedure, shortened: as §2
[19] = system: Rattus norvegicus; assay: In vivo blood concentration of [18F]-labeled compound by rat brain at 2 hr; format: functional, organism-based; procedure, shortened: as §2

Chain of D(2) dopamine receptor (P61169 whole entry): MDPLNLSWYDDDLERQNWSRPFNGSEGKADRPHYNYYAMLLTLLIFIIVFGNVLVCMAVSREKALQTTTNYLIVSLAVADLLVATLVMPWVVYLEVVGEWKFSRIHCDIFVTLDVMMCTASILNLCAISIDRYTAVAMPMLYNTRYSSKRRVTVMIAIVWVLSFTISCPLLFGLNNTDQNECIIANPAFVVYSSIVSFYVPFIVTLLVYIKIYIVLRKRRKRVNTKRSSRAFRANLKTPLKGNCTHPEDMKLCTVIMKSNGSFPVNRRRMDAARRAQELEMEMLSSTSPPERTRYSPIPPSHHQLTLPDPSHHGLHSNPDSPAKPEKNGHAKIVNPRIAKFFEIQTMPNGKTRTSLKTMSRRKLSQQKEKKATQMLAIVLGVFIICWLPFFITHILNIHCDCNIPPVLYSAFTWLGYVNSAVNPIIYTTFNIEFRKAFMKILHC

COc1cc(N)c(Cl)cc1C(=O)NC1CCN(Cc2ccccc2)CC1 [CLEBOPRIDE]
Ki [1]: 600 nM
Ki [2]: 89 nM

COc1cc(Br)cc(C(=O)NC2CCN(Cc3ccccc3)CC2)c1OC
Ki [3]: 0.31 nM

COc1cc(Br)cc(C(=O)NC2CC3CCCC(C2)N3Cc2ccc(F)cc2)c1OC (stereo not drawn)
Ki [1]: 1900 nM
Ki [3]: 0.02 nM
Ki [2]: 3.1 nM

COc1cc(N)c(Cl)cc1C(=O)NC1CCN(Cc2ccc(F)cc2)CC1
Ki [1]: 1300 nM
Ki [2]: 283 nM

COc1cccc(C(=O)NC2CCN(Cc3ccc(F)cc3)CC2)c1OC
ID/brain [4]: 0.61%
ID/g [4]: 0.39%
ID/brain [5]: 0.5%
ID/g [5]: 0.33%
ID/brain [6]: 0.19%
ID/g [6]: 0.12%
ID/g [7]: 0.155%
logP [8]: 2.83
Ki [1]: 3000 nM
ID/g [9]: 0.043%
ID/g [10]: 0.017%
ID/brain [11]: 0.17%
ID/g [11]: 0.11%
Ki [3]: 0.38 nM
ID/brain [12]: 1.28%
ID/g [12]: 0.81%
Ki [2]: 1840 nM
ID/brain [13]: 0.57%
ID/g [13]: 0.36%
Ki [14]: 5.91 nM
ID/brain [15]: 0.38%
ID/g [15]: 0.25%
ID/g [16]: 0.066%
ID/g [17]: 0.012%
ID/g [18]: 0.01%
ID/g [19]: 0.029%

COc1cc(Br)cc(C(=O)NC2CC3CCCC(C2)N3Cc2ccccc2)c1OC (stereo not drawn)
Ki [3]: 0.033 nM

COc1cccc(C(=O)NC2CC3CCCC(C2)N3Cc2ccccc2)c1OC (stereo not drawn)
Ki [3]: 0.038 nM

COc1cc(N)c(Cl)cc1C(=O)NC1CC2CCCC(C1)N2Cc1ccccc1 (stereo not drawn)
Ki [3]: 0.036 nM

CCN1CCC[C@H]1CNC(=O)c1c(O)c(I)cc(OC)c1OC [IOXIPRIDE]
Ki [14]: 0.16 nM

COc1cc(Br)cc(C(=O)NC2CCN(Cc3ccc(F)cc3)CC2)c1OC
ID/brain [4]: 0.55%
ID/g [4]: 0.32%
ID/brain [5]: 0.27%
ID/g [5]: 0.14%
ID/brain [6]: 0.2%
ID/g [6]: 0.12%
ID/g [7]: 0.088%
Ki [1]: 3000 nM
ID/g [9]: 0.025%
ID/g [10]: 0.013%
ID/brain [11]: 0.21%
ID/g [11]: 0.12%
ID/brain [12]: 1.12%
ID/g [12]: 0.58%
Ki [2]: 94 nM
ID/brain [13]: 0.36%
ID/g [13]: 0.2%
ID/brain [15]: 0.2%
ID/g [15]: 0.1%
ID/g [16]: 0.036%
ID/g [17]: 0.012%
ID/g [18]: 0.012%
ID/g [19]: 0.016%

COc1cc(N)c(Cl)cc1C(=O)N[C@@H]1C[C@H]2CCC[C@@H](C1)N2Cc1ccc(F)cc1
Ki [3]: > 10 nM
Ki [2]: 2200 nM

COc1cccc(C(=O)NC2CCN(Cc3ccccc3)CC2)c1OC
Ki [3]: 0.63 nM

COc1cccc(C(=O)NC2CC3CCCC(C2)N3Cc2ccc(F)cc2)c1OC (stereo not drawn)
ID/brain [4]: 0.35%
ID/g [4]: 0.2%
ID/brain [5]: 0.44%
ID/g [5]: 0.27%
ID/brain [6]: 0.23%
ID/g [6]: 0.14%
ID/g [7]: 0.156%
logP [8]: 2.86
Ki [1]: 1300 nM
ID/g [9]: 0.044%
ID/g [10]: 0.019%
ID/brain [11]: 0.36%
ID/g [11]: 0.22%
ID/brain [12]: 0.64%
ID/g [12]: 0.39%
Ki [2]: 84 nM
ID/brain [13]: 0.31%
ID/g [13]: 0.23%
ID/brain [15]: 0.37%
ID/g [15]: 0.23%
ID/g [16]: 0.089%
ID/g [17]: 0.005%
ID/g [18]: 0.013%
ID/g [19]: 0.024%
